Results published in ChEMBL document CHEMBL1123131, “Examination of a series of 8-[3-[bis(4-fluorophenyl)amino]propyl]-1-aryl-1,3,8- triazaspiro[4.5]decan-4-ones as potential antipsychotic agents” (J Med Chem, 1985).

Experiments:
Mus musculus = test: Antipsychotic activity using locomotor activity (LMA)-inverted screen test in mice (i.p. admin.); assay type: functional; conditions: ip, read-out: MED
In short: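 Unfasted male Swiss-Webster mice, 20–30 g, nine per dose; ip 1 h before testing in 0.2% methocel, 10 mL/kg; 10, 30, 100 mg/kg, three replicates. Inverted-screen falloff over 60 s, then photocell locomotion for 60 min versus vehicle. MED = lowest dose giving >60% locomotor inhibition with <60% falloff.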

Rattus norvegicus [1] = organism: Rattus norvegicus; test: Activity against the suppression of high base line self stimulation with electrodes in the medial forebrain of the posterior hypothalamus of male hooded rats (Peroral admin.); assay type: functional; conditions: po
In short: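 Male hooded rats with electrodes in the medial forebrain bundle of the posterior hypothalamus; rapid high base-line self-stimulation rates served as base lines. Oral dosing, behaviour recorded continuously on cumulative recorders. Active if base-line rate was reduced by 50% for 1.5 h or more. Four rats per dose; ED50 by computer analysis (linear regression from doses bracketing the ED50).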

Rattus norvegicus [2] = test: The compound was tested (after peroral administration) for its ability to induce catalepsy in rats; assay type: functional; conditions: po
In short: (§1)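 Fasted male Long-Evans hooded rats, 180–220 g, used once; oral intubation, suspended in 0.2% methylcellulose if insoluble. At least three doses, eight rats per dose. Forepaws placed on a horizontal rod 11.5 cm high, read every 30 min for 1 h then hourly to 6 h, 24 h if needed. Partial scores summed; ED50 by nonlinear regression.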

[3] = molecular target: Muscarinic acetylcholine receptor; test: The compound was tested for inhibition of [3H]QNB binding to Muscarinic acetylcholine receptor; assay type: protein assay
[4] = The compound was tested (after peroral administration) for its ability to induced catalepsy in squirrel monkeys; assay type: functional; conditions: po
In short: (§2)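 Adult squirrel monkeys, 600–1000 g, fasted overnight, oral dosing with at least 1 week between dosings. Observed hourly for at least 6 h and at 24 h. Four animals per dose, at least three doses; ED50 by nonlinear regression for quantal data.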

[5] = molecular target: T1, Adrenergic receptor alpha-1 (Rattus norvegicus, UniProt P15823+P23944+P43140)
T1 sequence (P15823 whole entry): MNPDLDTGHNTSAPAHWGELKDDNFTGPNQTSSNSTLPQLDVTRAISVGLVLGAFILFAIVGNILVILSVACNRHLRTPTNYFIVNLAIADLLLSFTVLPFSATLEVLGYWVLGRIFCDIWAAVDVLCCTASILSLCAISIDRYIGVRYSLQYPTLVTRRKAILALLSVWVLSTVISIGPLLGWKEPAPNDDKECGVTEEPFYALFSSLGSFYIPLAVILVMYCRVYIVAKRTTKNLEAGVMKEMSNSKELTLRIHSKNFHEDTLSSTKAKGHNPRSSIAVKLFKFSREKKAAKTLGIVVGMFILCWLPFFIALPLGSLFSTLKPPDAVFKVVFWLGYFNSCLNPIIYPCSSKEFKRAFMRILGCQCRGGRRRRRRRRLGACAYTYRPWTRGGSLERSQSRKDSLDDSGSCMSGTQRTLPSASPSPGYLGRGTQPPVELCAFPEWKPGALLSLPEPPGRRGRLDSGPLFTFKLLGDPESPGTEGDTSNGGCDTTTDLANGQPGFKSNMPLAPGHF
T1 sequence (P23944 whole entry): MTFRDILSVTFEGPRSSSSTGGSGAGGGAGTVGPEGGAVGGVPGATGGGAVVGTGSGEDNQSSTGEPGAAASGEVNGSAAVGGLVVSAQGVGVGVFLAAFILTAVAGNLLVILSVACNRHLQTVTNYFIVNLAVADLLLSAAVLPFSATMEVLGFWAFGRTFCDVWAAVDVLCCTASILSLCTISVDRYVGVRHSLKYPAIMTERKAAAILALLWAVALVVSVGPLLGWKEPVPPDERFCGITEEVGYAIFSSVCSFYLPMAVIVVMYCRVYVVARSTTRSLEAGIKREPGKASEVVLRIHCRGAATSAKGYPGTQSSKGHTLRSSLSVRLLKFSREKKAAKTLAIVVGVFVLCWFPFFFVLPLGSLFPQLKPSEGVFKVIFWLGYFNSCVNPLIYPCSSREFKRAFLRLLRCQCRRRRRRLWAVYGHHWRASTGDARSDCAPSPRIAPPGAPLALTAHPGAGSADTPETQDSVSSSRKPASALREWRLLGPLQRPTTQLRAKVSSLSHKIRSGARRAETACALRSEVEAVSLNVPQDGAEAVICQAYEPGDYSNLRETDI
T1 sequence (P43140 whole entry): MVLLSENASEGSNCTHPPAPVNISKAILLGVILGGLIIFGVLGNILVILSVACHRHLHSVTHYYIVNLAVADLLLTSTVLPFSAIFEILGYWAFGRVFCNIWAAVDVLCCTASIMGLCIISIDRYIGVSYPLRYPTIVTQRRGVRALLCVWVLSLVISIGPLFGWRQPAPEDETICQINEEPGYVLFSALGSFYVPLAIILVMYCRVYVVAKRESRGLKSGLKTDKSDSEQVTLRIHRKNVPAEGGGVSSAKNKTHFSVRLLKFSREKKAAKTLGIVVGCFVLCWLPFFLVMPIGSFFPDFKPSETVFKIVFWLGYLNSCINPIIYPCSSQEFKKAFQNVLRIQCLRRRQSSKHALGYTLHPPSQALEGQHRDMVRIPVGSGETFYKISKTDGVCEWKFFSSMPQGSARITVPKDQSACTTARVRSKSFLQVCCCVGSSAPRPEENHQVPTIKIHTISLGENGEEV

[6] = Minimal effective dose (after peroral administration) required for signs of EPS in cebus monkeys; assay type: functional; conditions: po; read-out: MED
Rattus norvegicus [7] = test: The compound was tested (after peroral administration) for inhibition of sidman avoidance in rat; assay type: functional; conditions: po
In short: (§3)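 Mature male Long-Evans rats or squirrel monkeys trained on a modified Sidman avoidance lever schedule with 0.5-s shock; 6-h sessions, given orally. Response expressed as % inhibition of nondrug avoidance responding, each animal its own control. At least three doses, four animals each, sessions at least 1 week apart; ED50 by nonlinear regression.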

[8] = The compound was (after peroral administration) tested for inhibition of sidman avoidance in squirrel monkeys; assay type: functional; conditions: po; in short: as §3
[9] = The compound was tested for inhibition of sidman avoidance in squirrel monkeys; assay type: functional; in short: as §3
Rattus norvegicus [10] = organism: Rattus norvegicus; test: The compound was tested for its ability to induced catalepsy in rats; assay type: functional; in short: as §1
[11] = Minimal effective dose required for signs of EPS in cebus monkeys; assay type: functional; conditions: read-out: MED
Rattus norvegicus [12] = organism: Rattus norvegicus; test: The compound was tested for inhibition of sidman avoidance in rat; assay type: functional; in short: as §3
[13] = The compound was tested for its ability to induced catalepsy in squirrel monkeys; assay type: functional; in short: as §2

| SMILES | minimal effective dose (Mus musculus) | ED50 (Rattus norvegicus [1]) | ED50 (Rattus norvegicus [2]) | also measured |
| --- | --- | --- | --- | --- |
| CN1CN(c2ccccc2)C2(CCN(CCCN(c3ccc(F)cc3)c3ccc(F)cc3)CC2)C1=O | ≤ 10 mg/kg | 2.84 mg/kg | 33 mg/kg | – |
| O=C1NCN(c2ccc(Cl)cc2)C12CCN(CCCN(c1ccc(F)cc1)c1ccc(F)cc1)CC2 | 30 mg/kg | 2 mg/kg | – | – |
| O=C1NCN(c2ccccc2)C12CCN(CCCN(c1ccc(F)cc1)c1ccc(F)cc1)CC2 | 5 mg/kg | – | 81 mg/kg | IC50 [3]: > 100 nM; ED50 [4]: 30 mg/kg; IC50 [5]: > 1000 nM; minimal effective dose [6]: 2.5 mg/kg; ED50 (Rattus norvegicus [7]): 2.8 mg/kg; ED50 [8]: 1.7 mg/kg |
| CN(C)CCCN1CN(c2ccccc2)C2(CCN(CCCN(c3ccc(F)cc3)c3ccc(F)cc3)CC2)C1=O | – | 16 mg/kg | 200 mg/kg | – |
| O=C1N(Cc2ccccc2)CN(c2ccccc2)C12CCN(CCCN(c1ccc(F)cc1)c1ccc(F)cc1)CC2 | > 100 mg/kg | – | – | – |
| CN1CN(c2cccc(C(F)(F)F)c2)C2(CCN(CCCN(c3ccc(F)cc3)c3ccc(F)cc3)CC2)C1=O | 30 mg/kg | > 16 mg/kg | – | – |
| C=CCN1CN(c2ccccc2)C2(CCN(CCCN(c3ccc(F)cc3)c3ccc(F)cc3)CC2)C1=O | ≤ 10 mg/kg | 1.06 mg/kg | 22 mg/kg | – |
| O=C1NCN(c2ccc(F)cc2)C12CCN(CCCN(c1ccc(F)cc1)c1ccc(F)cc1)CC2 | ≤ 10 mg/kg | 0.55 mg/kg | 4.5 mg/kg | – |
| O=C1NCN(c2ccccc2F)C12CCN(CCCN(c1ccc(F)cc1)c1ccc(F)cc1)CC2 | – | > 16 mg/kg | – | – |
| O=C1N(CC2CC2)CN(c2ccccc2)C12CCN(CCCN(c1ccc(F)cc1)c1ccc(F)cc1)CC2 | 30 mg/kg | 8.39 mg/kg | 200 mg/kg | – |
| O=C1N(CO)CN(c2ccccc2)C12CCN(CCCN(c1ccc(F)cc1)c1ccc(F)cc1)CC2 | < 10 mg/kg | 0.89 mg/kg | 11 mg/kg | – |
| Cc1ccc(N2CNC(=O)C23CCN(CCCN(c2ccc(F)cc2)c2ccc(F)cc2)CC3)cc1 | ≤ 10 mg/kg | > 16 mg/kg | – | – |
| O=C1NCN(c2cccc(F)c2)C12CCN(CCCN(c1ccc(F)cc1)c1ccc(F)cc1)CC2 | 30 mg/kg | 0.78 mg/kg | 4.1 mg/kg | – |
| COc1ccc(N2CNC(=O)C23CCN(CCCN(c2ccc(F)cc2)c2ccc(F)cc2)CC3)cc1 | 30 mg/kg | > 16 mg/kg | – | – |
| CC(C)c1ccc(N2CNC(=O)C23CCN(CCCN(c2ccc(F)cc2)c2ccc(F)cc2)CC3)cc1 | > 100 mg/kg | – | – | – |
| O=C1N(COCc2ccccc2)CN(c2ccccc2)C12CCN(CCCN(c1ccc(F)cc1)c1ccc(F)cc1)CC2 | 100 mg/kg | > 16 mg/kg | – | – |
| CC(=O)OCN1CN(c2ccccc2)C2(CCN(CCCN(c3ccc(F)cc3)c3ccc(F)cc3)CC2)C1=O | < 10 mg/kg | 1.03 mg/kg | 17 mg/kg | – |
| CN1CN(c2ccc(F)cc2)C2(CCN(CCCN(c3ccc(F)cc3)c3ccc(F)cc3)CC2)C1=O | ≤ 10 mg/kg | 0.96 mg/kg | 54 mg/kg | – |
| CCN(CC)CCN1CN(c2ccccc2)C2(CCN(CCCN(c3ccc(F)cc3)c3ccc(F)cc3)CC2)C1=O | ≤ 10 mg/kg | 5.65 mg/kg | 138 mg/kg | – |
| O=C1NCN(c2cccc(C(F)(F)F)c2)C12CCN(CCCN(c1ccc(F)cc1)c1ccc(F)cc1)CC2 | > 100 mg/kg | – | – | – |
| CN1CCN(C2=Nc3cc(Cl)ccc3Nc3ccccc32)CC1 [CLOZAPINE] | 10 mg/kg | – | – | ED50 [9]: 4.1 mg/kg; ED50 (Rattus norvegicus [10]): 133 mg/kg; minimal effective dose [11]: > 30 mg/kg; ED50 (Rattus norvegicus [12]): 14.4 mg/kg; ED50 [13]: > 50 mg/kg |
| O=C(CCCN1CCC(O)(c2ccc(Cl)cc2)CC1)c1ccc(F)cc1 [HALOPERIDOL] | 0.3 mg/kg | 0.14 mg/kg | 0.1 mg/kg | ED50 [9]: 0.26 mg/kg; ED50 (Rattus norvegicus [10]): 0.47 mg/kg; minimal effective dose [11]: 0.3 mg/kg; ED50 (Rattus norvegicus [12]): 0.3 mg/kg; ED50 [13]: 2 mg/kg |
| O=C(CCCN1CCC2(CC1)C(=O)NCN2c1ccccc1)c1ccc(F)cc1 [SPIPERONE] | < 10 mg/kg | 1.28 mg/kg | 10.8 mg/kg | – |
